Data set [1] relates to Mycobacterium tuberculosis. Description: Antimycobacterial activity against Mycobacterium tuberculosis H37Rv ATCC 27294 by MABA method. The class given is functional. In a few lines: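 M. tuberculosis H37Rv (ATCC 27294), susceptible to all five first-line drugs, in modified Microplate Alamar Blue Assay. Two-fold serial dilutions were made in Middlebrook 7H9-OADC, 100–0.78 µg/mL, with 1:50 bacterial suspension (~6×10⁶ CFU/mL, McFarland 1). Incubation 37 °C, 5% CO₂, 5–7 days, then Alamar Blue plus 10% Tween-80, 24 h. MIC = first blue well, confirmed microscopically. Ethambutol was the reference; triplicate independent experiments.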
In general terms: Resazurin is reduced to fluorescent resorufin, in cell work by metabolically active cells.

A short description of data set [2]: Cytotoxicity against african green monkey Vero cells after 48 hrs by MTT assay. The conditions noted are these: chlorocebus sabaeus. The class given is cell-based. In outline: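 Vero cells grown in RPMI-1640 with 10% FBS, penicillin and streptomycin, 37 °C, 5% CO₂. Exposed to compound 500–0.5 µg/mL for 48 h, then MTT (4 mg/mL in PBS) for 3 h. Formazan dissolved in DMSO, absorbance read at 575 nm. CC50 = concentration inhibiting 50% viability by linear regression; rounded mean of three experiments.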
(Formazan colour is commonly taken as a measure of viable cells.)

A short description of data set [3]: Selectivity index, ratio of CC50 for african green monkey Vero cells to MIC for Mycobacterium tuberculosis H37Rv ATCC 27294. The class given is functional. In a few lines: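 SI calculated as CC50 (Vero, MTT, 48 h) divided by MIC against H37Rv (MABA).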

Converted amounts (≈) assume the structure as drawn.

One may read the MIC as the lowest concentration that inhibits growth of the organism. In general, CC50 refers to the concentration at which the toxic effect on the cells reaches its halfway point. Regarding `Cc1cc(O)c2c(c1)[C@H]([C@@H](C)CCCC(C)C)CC[C@H]2C`, it took 30.3 µM (≈ 8.74 µg/mL) to inhibit growth in data set [1] (MIC). This molecule also yielded a CC50 at 48 h in data set [2] of 192 µM. Besides, the “Selectivity Index” value in data set [3] amounted to 6.3. Take `Cc1cc(O)c2c(c1)[C@H]([C@@H](C)CCCC(C)(C)O)CC[C@H]2C`: the MIC in data set [1] came out at 200 µM (≈ 60.9 µg/mL). In data set [1], `Cc1cc(O)c2c(c1)[C@H]([C@@H](C)CCC(O)C(C)(C)N=[N+]=[N-])CC[C@H]2C` (stereo partly specified) had an MIC of 181 µM (≈ 62.5 µg/mL). This molecule showed a CC50 at 48 h in data set [2] of 231 µM. Besides, the “Selectivity Index” value in data set [3] was 1.3.

Take `Cc1cc(O)c2c(c1)[C@H]([C@@H](C)CCC(N=[N+]=[N-])C(C)(C)O)CC[C@H]2C` (stereo partly specified): the MIC in data set [1] is 90 µM (≈ 31.1 µg/mL). The molecule further gave a CC50 at 48 h in data set [2] of 127 µM. Further, the “Selectivity Index” value in data set [3] came out at 1.4. For `Cc1cc(O)c2c(c1)[C@H]([C@@H](C)CCC(O)C(C)(C)N)CC[C@H]2C` (stereo partly specified) the same measures were 98 µM (≈ 31.3 µg/mL), 141 µM and 1.4. In data set [1], `Cc1cc(O)c2c(c1)[C@H]([C@@H](C)CCC(N)C(C)(C)O)CC[C@H]2C` (stereo partly specified) displayed an MIC of 98 µM (≈ 31.3 µg/mL). This molecule also came in with a CC50 at 48 h in data set [2] of 158 µM. In addition, in data set [3], the “Selectivity Index” value amounted to 1.6.

`C/C(=C\CC[C@H](C)[C@@H]1CC[C@@H](C)c2c(O)cc(C)cc21)CO` yielded an MIC in data set [1] of 25.8 µM (≈ 7.8 µg/mL). For the same molecule, in data set [2], the CC50 at 48 h was 132 µM. The “Selectivity Index” value in data set [3] is recorded as 5.1. Molecule `C/C(C=O)=C\CC[C@H](C)[C@@H]1CC[C@@H](C)c2c(O)cc(C)cc21` gave an MIC in data set [1] of 25.8 µM (≈ 7.75 µg/mL). Besides, the CC50 at 48 h in data set [2] came to 116 µM. In addition, the “Selectivity Index” value in data set [3] was 4.5. Turning to `CCCCOc1cc(C)cc2c1[C@H](C)CC[C@H]2[C@@H](C)CCC=C(C)C`, the MIC in data set [1] is above 200 µM. As for `CCCCCCOc1cc(C)cc2c1[C@H](C)CC[C@H]2[C@@H](C)CCC=C(C)C`, in data set [1], the MIC was above 200 µM. Still for that read-out and setting: under `CC(C)=CCC[C@H](C)[C@@H]1CC[C@@H](C)c2c(OCc3ccc(Cl)cc3)cc(C)cc21` stands above 200 µM; under `CC(C)=CCC[C@H](C)[C@@H]1CC[C@@H](C)c2c(OCc3ccc([N+](=O)[O-])cc3)cc(C)cc21`, above 200 µM. In data set [1], `CC(C)=CCC[C@H](C)[C@@H]1CC[C@@H](C)c2c(OCc3cc([N+](=O)[O-])cc([N+](=O)[O-])c3)cc(C)cc21` displayed an MIC above 200 µM.

Turning to `CC(C)=CCC[C@H](C)[C@@H]1CC[C@@H](C)c2c(OCCCCBr)cc(C)cc21`, the minimal inhibitory concentration (MIC) in data set [1] is above 200 µM. For the molecule `CC(C)=CCC[C@H](C)[C@@H]1CC[C@@H](C)c2c(OCCCCOc3cc(C)cc4c3[C@H](C)CC[C@H]4[C@@H](C)CCC=C(C)C)cc(C)cc21`, in data set [1], the MIC was 200 µM (≈ 125 µg/mL). As to `CC(C)=CCC[C@H](C)[C@@H]1CC[C@@H](C)c2c(OCCCCCCBr)cc(C)cc21`, the MIC in data set [1] was above 200 µM. On the same count and under the same terms, to `CC(C)=CCC[C@H](C)[C@@H]1CC[C@@H](C)c2c(OCCCCCCOc3cc(C)cc4c3[C@H](C)CC[C@H]4[C@@H](C)CCC=C(C)C)cc(C)cc21` belongs 190 µM (≈ 124 µg/mL); to `CC(C)=CCC[C@H](C)[C@@H]1CC[C@@H](C)c2c(OC(=O)c3ccc([N+](=O)[O-])cc3)cc(C)cc21`, above 200 µM; to `CC(C)=CCC[C@H](C)[C@@H]1CC[C@@H](C)c2c(OC(=O)c3ccco3)cc(C)cc21`, above 200 µM. Consider `CC(C)=CCC[C@H](C)[C@@H]1CC[C@@H](C)c2c(O)cc(C)c(Cc3cc([N+](=O)[O-])cc([N+](=O)[O-])c3)c21`, for which the MIC in data set [1] stood at 17.2 µM (≈ 8.03 µg/mL). The same molecule returned a CC50 at 48 h in data set [2] above 770 µM. Further, the “Selectivity Index” value in data set [3] is above 45.

Regarding `Cc1cc(O)c2c(c1)[C@H]([C@@H](C)CCC1OC1(C)C)CC[C@H]2C` (mixture of isomers), in data set [1], the MIC came to 103 µM. The molecule also displayed a CC50 at 48 h in data set [2] of 661 µM. The “Selectivity Index” value in data set [3] was 6.4.

`CC[C@@H](CO)NCCN[C@@H](CC)CO` [ETHAMBUTOL] gave an MIC in data set [1] of 7.5 µM (≈ 1.53 µg/mL). In addition, the CC50 at 48 h in data set [2] is above 500 µM. Further, in data set [3], the “Selectivity Index” value is given as above 67. `COc1cc(C)cc2c1[C@H](C)CC[C@H]2[C@@H](C)CCC=C(C)C` [LEUBETHANOL METHYL ETHER] came in with an MIC in data set [1] above 200 µM.

Consider `CC(C)=CCC[C@H](C)[C@@H]1CC[C@@H](C)c2c(O)cc(C)cc21` [LEUBETHANOL], for which the minimal inhibitory concentration (MIC) in data set [1] stood at 25.1 µM (≈ 7.19 µg/mL). This molecule also registered a CC50 at 48 h in data set [2] of 123 µM. In addition, the “Selectivity Index” value in data set [3] is 4.9. `CC(=O)Oc1cc(C)cc2c1[C@H](C)CC[C@H]2[C@@H](C)CCC=C(C)C` [LEUBETHANYL ACETATE]: in data set [1], the MIC was 48.7 µM. Besides, the CC50 at 48 h in data set [2] is above 1100 µM. Besides, the “Selectivity Index” value in data set [3] is above 22.6. The molecule `CC(C)=CCC[C@H](C)[C@@H]1CC[C@@H](C)c2c(OC(=O)c3ccccc3)cc(C)cc21` [LEUBETHANYL BENZOATE] registered an MIC in data set [1] above 200 µM.

`CCCCCC(=O)Oc1cc(C)cc2c1[C@H](C)CC[C@H]2[C@@H](C)CCC=C(C)C` [LEUBETHANYL HEXANOATE] gave an MIC in data set [1] above 200 µM.

(Values after ChEMBL document CHEMBL2046345, “Synthesis of Leubethanol derivatives and evaluation against Mycobacterium tuberculosis” (Bioorg Med Chem, 2012).)
